For series [1], the system named is Radical scavenging activity. The experiment in a line: Antioxidant activity assessed as DPPH free radical scavenging activity. Format: functional. A general note: The DPPH test is a chemical assay of radical scavenging.
The nature of series [2]: Cytotoxicity against rat PC12 cells at 0.01 to 100 uM after 24 hrs by MTT assay. Format: cell-based. To be noted: pc-12, 24 h. In a few lines: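 PC12 cells kept in RPMI-1640 with 10% heat-inactivated FBS and 1% penicillin-streptomycin at 37°C, 5% CO2. Seeded 1×10^4 cells/well, exposed to compound (0.01-100 μM) for 24 h. MTT (2.0 mg/ml) added for 4 h at 37°C, formazan dissolved in DMSO, read at 570/630 nm. Viability given as percent of control cultures.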
In general terms: Formazan colour is commonly taken as a measure of viable cells.

The next series concerns PC-12. The experiment in a line: Neuroprotective activity against amyloid beta (1 to 42)-induced cytotoxicity in rat PC12 cells at 0.01 to 100 uM pretreated for 24 hrs followed by addition of 25 uM amyloid beta (1 to 42) by MTT assay. Format: functional, cell-based. In a few lines: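 PC12 cells (RPMI-1640, 10% heat-inactivated FBS, 37°C, 5% CO2) pre-incubated with compound (0.01-100 μM) in serum-free medium for 24 h, then given 25 µM Aβ1-42. Untreated control lacked Aβ. Selegiline served as positive control. MTT 2.0 mg/ml for 4 h at 37°C, DMSO solubilization, 570/630 nm read. Mean percent viable cells versus untreated, mean ± SE, n=5.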

The nature of series [3]: Neuroprotective activity against amyloid beta (1 to 42)-induced cytotoxicity in rat PC12 cells at 100 uM pretreated for 24 hrs followed by addition of 25 uM amyloid beta (1 to 42) by MTT assay. Format: functional, PC-12. In a few lines:
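PC12 cells in RPMI-1640/10% heat-inactivated FBS, 37°C, 5% CO2, seeded 1×10^4 cells/well. Compound pre-incubation 24 h in serum-free medium, then 25 µM Aβ1-42 added; selegiline as positive control. MTT 2.0 mg/ml, 4 h at 37°C, formazan dissolved in DMSO, read 570/630 nm. Viability as % of untreated cells, mean ± SE, n=5.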

The source made the active and inactive calls. The calls are words filed in the database; no cut-off is given here.

On to `CN(C)c1ccc(/C=C2/CN(Cc3ccccc3)C/C(=C\c3ccc(N(C)C)cc3[N+](=O)[O-])C2=O)c([N+](=O)[O-])c1`, for which the IC50 (in general, the point on the concentration scale where inhibition reaches its midpoint) in series [1] is above 50 µM. The Activity entry in series [2] is reported as “Non-toxic”. In addition, in the series with PC-12, the result was Active.
Taken in the same sequence, the figures for `O=C1/C(=C/c2ccc(N3CCCC3)cc2)CCc2ccccc21` were 29.2 µM, “Non-toxic” and “inactive”.
`CCOC(OCC)c1ccc(/C=C2\CCc3ccccc3C2=O)cc1`: the 50% inhibitory concentration (IC50) in series [1] turned out to be 39.5 µM. For the same compound, the Activity entry in series [2] was “Non-toxic”. For the same compound, the outcome with PC-12 was inactive.
Consider `CN(C)c1ccc(/C=C2\CCc3ccccc3C2=O)c([N+](=O)[O-])c1`, for which, in series [1], the IC50 amounted to 23 µM. For the same compound, the Activity result is recorded as “Non-toxic” in series [2] and “<=87%” in series [3]. For the same compound, the result in the series on PC-12 was Active.
As for `CN(C)c1ccc(/C=C/C(=O)C2CCc3ccccc3C2=O)c([N+](=O)[O-])c1` (configuration not stated), the IC50 in series [1] was determined as 49.1 µM. Moreover, the Activity result in series [2] is “Non-toxic”. In addition, in the series with PC-12, the result was Active.
For `O=C(/C=C/c1ccc(N2CCCC2)cc1)C1CCc2ccccc2C1=O` (configuration not stated) the same measures were 27.9 µM, “Non-toxic” and “inactive”.
For `CCOC(OCC)c1ccc(/C=C2\CN(C)C/C(=C\c3ccc(C(OCC)OCC)cc3)C2=O)cc1`, in series [1], the IC50 is 20.4 µM. Moreover, the values for the Activity entry in series [2] and in series [3] were “Non-toxic” and “<=87%”, respectively. Also, in the series with PC-12, the result was Active.
As to `CN(C)c1ccc(/C=C2/CNC/C(=C\c3ccc(N(C)C)cc3[N+](=O)[O-])C2=O)c([N+](=O)[O-])c1`, the IC50 in series [1] was 25.7 µM. The Activity result is recorded as “Non-toxic” in series [2] and “<=87%” in series [3]. The outcome in the series with PC-12 was Active.
With `CN(C)c1ccc(/C=C2\Cc3ccccc3C2=O)c([N+](=O)[O-])c1`, the IC50 in series [1] was above 50 µM. Also, in series [2], the Activity result is “Non-toxic”. In addition, the outcome with PC-12 was Active.
Consider `CN(C)c1ccc(/C=C2\CC/C(=C\c3ccc(N(C)C)cc3[N+](=O)[O-])C2=O)c([N+](=O)[O-])c1`, for which the half-inhibitory concentration (IC50) in series [1] was 47.8 µM. Besides, in series [2], the Activity result is recorded as “Non-toxic”. Also, the result in the series with PC-12 was Active.
For `CN(C)c1ccc(/C=C2/COC/C(=C\c3ccc(N(C)C)cc3[N+](=O)[O-])C2=O)c([N+](=O)[O-])c1` the same measures were 29.2 µM, “Non-toxic” and “Active”.
Regarding `O=C1O[C@H]([C@@H](O)CO)C(O)=C1O` [ASCORBIC ACID], the IC50 in series [1] stood at 19.4 µM.
Consider `CN1C/C(=C/c2ccc(N3CCCC3)cc2)C(=O)/C(=C/c2ccc(N3CCCC3)cc2)C1`, for which the half-maximal inhibitory concentration (IC50) in series [1] was found to be 43.3 µM. In addition, the Activity result in series [2] is given as “Non-toxic”. Moreover, the outcome in the series on PC-12 was inactive.
For `O=C1/C(=C\c2ccc(N3CCCC3)cc2)CCC/C1=C\c1ccc(N2CCCC2)cc1` the same measures were 31.3 µM, “Non-toxic” and “inactive”.
Taken in the same sequence, the figures for `CN(C)c1ccc(/C=C2/CCC/C(=C\c3ccc(N(C)C)cc3[N+](=O)[O-])C2=O)c([N+](=O)[O-])c1` were 32.5 µM, “Non-toxic” and “Active”.
Turning to `O=C1/C(=C\c2ccc(N3CCCC3)cc2)CNC/C1=C\c1ccc(N2CCCC2)cc1`, the IC50 in series [1] stood at 26.9 µM. In series [2], the Activity result is given as “Non-toxic”. For the same compound, the result in the series on PC-12 was inactive.
With `CCOC(OCC)c1ccc(/C=C2\CC/C(=C\c3ccc(C(OCC)OCC)cc3)C2=O)cc1`, in series [2], the Activity result is reported as “Non-toxic”. In addition, the result with PC-12 was inactive.
`CCOC(OCC)c1ccc(/C=C2\Cc3ccccc3C2=O)cc1`: the IC50 in series [1] is 37.2 µM. Moreover, the Activity entry in series [2] is listed as “Non-toxic”. In addition, the outcome in the series with PC-12 was inactive.
On to `O=C1/C(=C/c2ccc(N3CCCC3)cc2)CC/C1=C\c1ccc(N2CCCC2)cc1`, for which the IC50 in series [1] was above 50 µM. The Activity entry in series [2] is given as “Non-toxic”. Also, the outcome in the series on PC-12 was inactive.
For `CN(C)c1ccc(/C=C/C(=O)/C=C/c2ccc(N(C)C)cc2[N+](=O)[O-])c([N+](=O)[O-])c1` the same measures were above 50 µM, “Non-toxic” and “Active”.
On to `C#CCN(C)[C@H](C)Cc1ccccc1`, for which the outcome with PC-12 was Active.
Take `O=C1/C(=C\c2ccc(N3CCCC3)cc2)COC/C1=C\c1ccc(N2CCCC2)cc1`: in series [1], the IC50 was above 50 µM. The Activity result in series [2] is “Non-toxic”. The result with PC-12 was inactive.
For `CCOC(OCC)c1ccc(/C=C2\COC/C(=C\c3ccc(C(OCC)OCC)cc3)C2=O)cc1` the same measures were 29.3 µM, “Non-toxic” and “inactive”.
Taken in the same sequence, the figures for `CCOC(OCC)c1ccc(/C=C2\CN(Cc3ccccc3)C/C(=C\c3ccc(C(OCC)OCC)cc3)C2=O)cc1` were 28.2 µM, “Non-toxic” and “inactive”.
Taken in the same sequence, the figures for `O=C1/C(=C/c2ccc(N3CCCC3)cc2)Cc2ccccc21` were above 50 µM, “Non-toxic” and “inactive”.
Consider `CCOC(OCC)c1ccc(/C=C/C(=O)C2CCc3ccccc3C2=O)cc1` (configuration not stated), for which the half-maximal inhibitory concentration (IC50) in series [1] was above 50 µM. Also, the Activity result in series [2] is “Non-toxic”. In addition, the result with PC-12 was inactive.
For `O=C1/C(=C\c2ccc(N3CCCC3)cc2)CN(Cc2ccccc2)C/C1=C\c1ccc(N2CCCC2)cc1` the same measures were above 50 µM, “Non-toxic” and “inactive”.
For `O=C(/C=C/c1ccc(N2CCCC2)cc1)/C=C/c1ccc(N2CCCC2)cc1` the same measures were above 50 µM, “Non-toxic” and “inactive”.
In the case of `CN1C/C(=C/c2ccc(N(C)C)cc2[N+](=O)[O-])C(=O)/C(=C/c2ccc(N(C)C)cc2[N+](=O)[O-])C1`, in series [1], the half-inhibitory concentration (IC50) amounted to 18.4 µM. Further, the Activity entry is listed as “Non-toxic” in series [2] and “<=87%” in series [3]. In the series with PC-12, the result was Active.
In the case of `CCOC(OCC)c1ccc(/C=C2\CCC/C(=C\c3ccc(C(OCC)OCC)cc3)C2=O)cc1`, the IC50 in series [1] turned out to be 20.1 µM. For the same compound, the Activity entry in series [2] was “Non-toxic”; in series [3] it was “<=87%”. For the same compound, the result in the series on PC-12 was Active.
Taken in the same sequence, the figures for `CCOC(OCC)c1ccc(/C=C2\CNC/C(=C\c3ccc(C(OCC)OCC)cc3)C2=O)cc1` were 19.3 µM, “Non-toxic”, “<=87%” and “Active”.
`CCOC(OCC)c1ccc(/C=C/C(=O)/C=C/c2ccc(C(OCC)OCC)cc2)cc1`: in series [1], the IC50 is above 50 µM. Moreover, the Activity result in series [2] is on record as “Non-toxic”. For the same compound, the outcome in the series on PC-12 was inactive.

(Values after ChEMBL document CHEMBL3286139, “Synthesis of α, β-unsaturated carbonyl based compounds as acetylcholinesterase and butyrylcholinesterase inhibitors: characterization, molecular modeling, QSAR studies and effect against amyloid β-induced cytotoxicity” (Eur J Med Chem, 2014).)
